Sampled rows, rich in hits. Any-hit rate of the full collection: about 2.9%.
Vif inh: inhibitors of HIV Vif | inhibition, % at 7.49 µM | 340,000 compounds, 0.35% hits | AID 602346 | HEK293T cells, Vif self-association by quenched fluorescence, imaging, 24 h; in the data active means inhibition above about 50%, passing the limit was not always enough
PglD inh: blocks C. jejuni PglD acetyltransferase activity; purified PglD enzyme, DTNB colorimetric CoA detection; inhibition, % at 12.5 µM; 360,000 compounds, 0.098% hits; AID 602405; in the data active means inhibition above about 16%, passing the limit was not always enough
Ecoli rRNA inh: inhibits bacterial ribosomal RNA function over humanized ribosomes; E. coli WT GFP vs humanized-ribosome RFP mutants, fluorescence, 24 h; stronger effect = lower value; DMSO median 0, no signal -100; GFP signal change (wild-type ribosome), % (test concentration not listed); 350,000 compounds, 1.6% hits;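 active means significant combined selectivity score with lowered wild-type GFP, culture density cut under 30%, mutant RFP and density less affected; inactive means any of these conditions unmet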
PGC1a acetyl inh: modulators of PGC1a acetylation; U2OS PGC1a acetylation, AlphaScreen anti-acetyl-lysine; with virally co-expressed GCN5 acetyltransferase; inhibition, % at 15.6 µM; 350,000 compounds, 0.17% hits;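 active means every replicate shows inhibition of at least 40%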;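 further: 0% = neutral control wells and 100% = positive control wells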
Cneo AK release: causes C. neoformans cell lysis; adenylate kinase release luminescence, 4 h; normalised: neutral wells 0, clomiphene wells 100; lysis activity, % at 15 µM; 360,000 compounds, 0.2% hits;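 active means mean lysis activity across replicates of at least 80%, whatever share of replicates individually reach that level; inactive means mean lysis activity below 80%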
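Assay system: C. neoformans cells. Amount: yeast cell density of 5 × 10^6 cells/mL. Technique: AK luminescence. Buffer or medium: YPD. Times: static 4 h at 37 °C with compound, 1 h detection. Dosing: single-point compound dose. Read-out: lysis from increased AK signal.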
FGF22 binding: binders of recombinant human FGF22 by thermal shift. SYPRO orange fluorescence; percent of sucrose octasulfate shift, DMSO zero. activity (Tm shift, normalised), % at 9.99 µM. 340,000 compounds, 1.5% hits. AID 651658;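 active means mean Tm shift, scaled 0 neutral to 100 positive control, at about 1.3% or above, every replicate too, limit read from the data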
Target sequence (Q9HCT0 whole entry, looked up): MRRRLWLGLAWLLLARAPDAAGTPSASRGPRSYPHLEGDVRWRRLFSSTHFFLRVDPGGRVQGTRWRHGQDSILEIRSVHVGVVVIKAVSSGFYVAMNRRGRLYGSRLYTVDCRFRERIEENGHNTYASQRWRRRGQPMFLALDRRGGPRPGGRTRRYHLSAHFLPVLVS
Starred values were filed as active, the others as inactive; . = no result shown.

SMILES	Vif inh	PglD inh	Ecoli rRNA inh	PGC1a acetyl inh	Cneo AK release	FGF22 binding
Cc1onc(-c2c(F)cccc2Cl)c1-c1nnc(-c2cccc3ccccc23)o1	2.7	-1.5	9.7	0.3	-2.1	-0.2
CCc1ccc(NC(=O)CSc2nc3ccccc3c(=O)n2CCCC(=O)NCCCN2CCOCC2)cc1	-8.2	-4.8	.	-10.4	-2.5	43.1*
C[C@@H]1CN([C@@H](C)CO)S(=O)(=O)c2ccc(C#CC3CC3)cc2O[C@@H]1CN(C)Cc1ccncc1	.	-0.3	-24.5	-13.2	-0.3	-0.5
COc1ccc(C(C#N)=C2C=C(Cl)C(=NO)C=C2Cl)cc1	-6.8	.	-18.6*	.	.	-0.1
COc1cc(/C=N/N(C)C)ccc1OC(=O)c1ccco1	-6.6	.	7.0	.	.	0.1
CCOC(=O)C1=C(C)N(CCCC(=O)O)C(=O)NC1c1ccccc1 (stereo not drawn)	-3.8	7.0	0.9	.	0.2	0.1
COc1cc(CNc2ncnc3c2ncn3[C@H]2CN(CCN3CCOCC3)C[C@@H](CO)O2)cc(OC)c1OC	69.7*	3.5	13.2	-11.1	1.2	0.1
COc1cccc(-c2c(-c3cc(OC)cc(OC)c3)n(C)c3ccc(-c4ccc(OC)nc4)cc23)c1	.	3.7	2.2	.	0.1	43.8*
CCN1C(=O)c2cccc3c(S(=O)(=O)Nc4nc(C)cs4)ccc1c23	59.6*	5.5	.	-3.6	-1.9	.
COc1cccc(S(=O)(=O)N[C@@H]2CC[C@H](CCNC(=O)Nc3cc(F)ccc3F)O[C@@H]2CO)c1	.	-4.1	-6.2	2.8	-3.9	0.0
Cc1ccc(C(=O)N2CCN(c3ncnc4c(C)csc34)CC2)cc1	-7.3	-3.1	-17.4	9.1	3.1	0.0
c1ccc(Nc2ccc(NCCc3c[nH]c4ccccc34)cc2)cc1	.	.	-23.7*	.	.	0.2
N/C(=N\OC(=O)c1cccc2ccccc12)c1ccc(Br)cc1	.	.	3.3	.	.	44.0*
Clc1nnc(NC2CCCCC2)c(Cl)c1Cl	1.0	.	-26.3	.	.	43.1*
COc1cc(OC)cc(-c2c(-c3ccc(F)cc3)c3cc(-c4ccc(OC)nc4)ccc3n2C)c1	7.1	-1.9	8.5	9.7	1.6	-0.1
COC1CCN(Cc2cn(Cc3ccccc3)nc2-c2cc3ccccc3o2)CC1	-3.0	-3.3	1.3	-12.6	8.4	-0.1
C[C@H](CO)N1C[C@H](C)[C@H](CN(C)C(=O)c2cnccn2)Oc2ncc(/C=C/c3ccccc3)cc2C1=O	.	-0.4	-5.2	4.1	-7.9	0.0
COCC#Cc1cnc2c(c1)C(=O)N([C@@H](C)CO)C[C@H](C)[C@@H](CN(C)Cc1ccc(-c3ccccc3)cc1)O2	.	.	-0.5	0.6	.	-0.3
CC(=O)c1ccc(OCc2cn(CC(=O)c3ccc(O)cc3)nn2)c(C)c1	2.0	1.9	-30.7*	8.7	-1.5	0.8
CC(C)C#Cc1ccc2c(c1)O[C@H](CN(C)C(=O)Cc1ccccn1)[C@H](C)CN([C@H](C)CO)S2(=O)=O	.	-1.0	-1.7	-2.4	101.2*	-0.2
CC(C)NC(=O)N1C[C@H]2[C@@H](c3ccccc31)[C@H](CO)N2C(=O)c1ccncc1	.	-0.6	4.0	5.5	0.7	-0.6
Cc1ccc(S(=O)(=O)Nc2ccc3c(c2)C(=O)N([C@H](C)CO)C[C@H](C)[C@H](CN(C)C)OCCCC[C@H](C)O3)cc1	.	0.1	-4.2	-5.2	3.2	0.0
C=CCN(C(=O)c1csnn1)C(C(=O)NCc1ccc(F)cc1)c1ccccc1F (stereo not drawn)	4.8	5.6	-2.2	.	-0.7	42.9*
CC(C)(C)c1ccc(C(=O)Nc2ccccc2C(=O)NCCN2CCOCC2)cc1	-2.3	4.6	-12.4	1.5	-7.0	0.1
CC(=O)N1CCC(N(CCN2CCOCC2)C(=O)Nc2ccc(Cl)c(Cl)c2)CC1	2.6	0.7	-40.0*	-4.7	1.9	-0.1
SMILES	Vif inh	PglD inh	Ecoli rRNA inh	PGC1a acetyl inh	Cneo AK release	FGF22 binding
CCOC(=O)c1nc(C)sc1-c1ccnn1S(=O)(=O)c1ccc(C)cc1	-10.2	12.7	-21.9*	-1.5	-3.5	-0.1
CC(C)(C)c1ccc(C(=O)NCCN2CCOCC2)cc1	-4.1	-3.2	21.8	64.8*	5.7	0.0
CC1=C(C(=O)OCc2ccccc2)C(c2ccccc2)NC(=O)N1CCCC(=O)O (stereo not drawn)	6.7	-1.9	-10.2	0.9	0.5	0.0
COc1ccccc1-c1ccc([C@H]2[C@@H](C#N)N(C(=O)C3CC3)[C@@H]2CO)cc1	.	2.2	1.5	11.9	87.2*	-0.2
NC(=S)NN=C1CCCCCCCCC1	-4.6	.	4.5	.	.	-0.2
O=C(NC(=S)N1CCc2ccccc21)c1ccc(Br)o1	5.5	.	-42.5*	-22.4	.	.
C=C1CC(/C=C/c2cc(OC)c(OC)c(OC)c2)OC1=O (stereo not drawn)	.	.	.	-32.4	-13.7	0.0
Cc1noc(C)c1NC(=O)Nc1cccc2c1O[C@H](CN(C)Cc1ccc3c(c1)OCO3)[C@@H](C)CN([C@@H](C)CO)C2=O	.	3.9	-0.4	-1.2	13.2	-0.3
C[C@H](CO)N1C[C@H](C)[C@H](CN(C)CC2CCCCC2)OCCCC[C@H](C)Oc2ccc(NC(=O)Nc3ccc(F)cc3)cc2C1=O	.	-1.1	-46.1	-12.4	3.8	-1.1
CCn1c(CCCOc2ccc(Cl)cc2Cl)n[nH]c1=S	2.0	0.8	-33.7*	-3.2	15.1	0.1
CN1C(=O)S/C(=C\c2ccc(-n3cncn3)cc2)C1=O	-4.4	-1.9	-22.2*	6.1	-0.5	42.6
COc1cc(OC)cc(-c2c(-c3cccs3)c3cc(-c4ccc(C(N)=O)cc4)ccc3n2C)c1	111.9*	2.9	.	.	6.2	.
O=C(CN1CCOCC1)Nc1nc(-c2ccc3c(c2)CCN3S(=O)(=O)c2ccccc2)cs1	-13.1	6.2	-10.6	-22.4	0.8	.
O=C(N[C@@H]1C=C[C@H](CC(=O)N2CCOCC2)O[C@@H]1CO)c1ccccn1	.	2.5	3.1	6.2	0.3	-0.6
CO/N=C/C(C#N)=C/c1ccc(OC)cc1	4.1	.	-13.2	4.3	.	43.7*
Cc1cc(NCCN2CCOCC2)c2ccc3ccccc3c2n1	1.4	.	6.2	.	.	43.1*
CC(C(=O)NC(C)(C)C)N1C(=O)c2cccc3cccc(c23)C1=O (stereo not drawn)	-1.9	.	4.5	.	.	43.0*
Cc1c(-c2cccc(NC(=O)c3ccco3)c2)nc2ncccn12	-6.5	.	-4.7	8.4	.	44.3*
CCC(=O)N1CC2(C1)[C@H](c1ccc(-c3ccc(F)cc3)cc1)[C@H](CO)N2C(=O)CC	.	.	-3.6	-3.8	.	0.8
O=C(C[C@H]1C=C[C@@H](NC(=O)C2CCC2)[C@@H](CO)O1)NCCCN1CCOCC1	.	0.1	0.4	-9.4	-1.1	-0.1
O=C(CNC(=S)N(Cc1ccccc1)Cc1ccccc1F)NCc1ccccc1	-14.8	.	-28.6	0.7	.	0.2
COc1ccc(-c2cc(-c3ccccc3O)[nH]n2)cc1OC	-1.2	-1.5	.	-94.8	-14.3	.
